# Reference: ChEMBL document CHEMBL4145630, “Development of Highly Potent and Selective Steroidal Inhibitors and Degraders of CDK8” (ACS Med Chem Lett, 2018)
# Legend:
# [1] = target: T1, Cyclin-dependent kinase 8 (Homo sapiens, UniProt P49336); assay: Inhibition of wild-type human partial length CDK8 (M1 to T360 residues) expressed in bacterial expression system at 10 uM by Kinomescan method relative to control
# Summary of the method: (§1)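 Ambit KINOMEscan binding panel run at a single 10 μM concentration; results expressed relative to control, with a 90% inhibition cutoff applied.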
# [2] = target: T2, Cyclin-dependent kinase 19 (Homo sapiens, UniProt Q9BWU1); assay: Inhibition of human CDK19 (M1 to N360 residues) expressed in bacterial expression system by KINOMEscan assay
# T2 sequence (Q9BWU1 whole entry, the tested form may be a part): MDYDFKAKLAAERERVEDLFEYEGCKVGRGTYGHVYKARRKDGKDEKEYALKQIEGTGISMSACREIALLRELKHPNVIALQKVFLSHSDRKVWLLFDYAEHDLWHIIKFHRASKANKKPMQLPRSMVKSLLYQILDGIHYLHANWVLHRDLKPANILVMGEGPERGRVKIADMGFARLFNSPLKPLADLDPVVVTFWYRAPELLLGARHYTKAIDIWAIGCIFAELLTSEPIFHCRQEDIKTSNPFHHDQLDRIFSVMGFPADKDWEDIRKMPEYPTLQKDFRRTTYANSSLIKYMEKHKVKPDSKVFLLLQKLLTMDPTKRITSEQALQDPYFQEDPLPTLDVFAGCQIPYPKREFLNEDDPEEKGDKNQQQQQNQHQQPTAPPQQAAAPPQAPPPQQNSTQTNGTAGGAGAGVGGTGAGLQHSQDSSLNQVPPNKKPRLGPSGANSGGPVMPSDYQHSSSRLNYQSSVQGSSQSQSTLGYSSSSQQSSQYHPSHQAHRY
# [3] = target: 1-phosphatidylinositol 3-phosphate 5-kinase (Homo sapiens) (UniProt Q9Y2I7); assay: Inhibition of wild-type human partial length PIKFYVE (F1512 to C2098 residues) expressed in mammalian expression system at 10 uM by Kinomescan method relative to control; summary of the method: as §1
# Sequence of 1-phosphatidylinositol 3-phosphate 5-kinase (Homo sapiens) (Q9Y2I7 whole entry, the tested form may be a part): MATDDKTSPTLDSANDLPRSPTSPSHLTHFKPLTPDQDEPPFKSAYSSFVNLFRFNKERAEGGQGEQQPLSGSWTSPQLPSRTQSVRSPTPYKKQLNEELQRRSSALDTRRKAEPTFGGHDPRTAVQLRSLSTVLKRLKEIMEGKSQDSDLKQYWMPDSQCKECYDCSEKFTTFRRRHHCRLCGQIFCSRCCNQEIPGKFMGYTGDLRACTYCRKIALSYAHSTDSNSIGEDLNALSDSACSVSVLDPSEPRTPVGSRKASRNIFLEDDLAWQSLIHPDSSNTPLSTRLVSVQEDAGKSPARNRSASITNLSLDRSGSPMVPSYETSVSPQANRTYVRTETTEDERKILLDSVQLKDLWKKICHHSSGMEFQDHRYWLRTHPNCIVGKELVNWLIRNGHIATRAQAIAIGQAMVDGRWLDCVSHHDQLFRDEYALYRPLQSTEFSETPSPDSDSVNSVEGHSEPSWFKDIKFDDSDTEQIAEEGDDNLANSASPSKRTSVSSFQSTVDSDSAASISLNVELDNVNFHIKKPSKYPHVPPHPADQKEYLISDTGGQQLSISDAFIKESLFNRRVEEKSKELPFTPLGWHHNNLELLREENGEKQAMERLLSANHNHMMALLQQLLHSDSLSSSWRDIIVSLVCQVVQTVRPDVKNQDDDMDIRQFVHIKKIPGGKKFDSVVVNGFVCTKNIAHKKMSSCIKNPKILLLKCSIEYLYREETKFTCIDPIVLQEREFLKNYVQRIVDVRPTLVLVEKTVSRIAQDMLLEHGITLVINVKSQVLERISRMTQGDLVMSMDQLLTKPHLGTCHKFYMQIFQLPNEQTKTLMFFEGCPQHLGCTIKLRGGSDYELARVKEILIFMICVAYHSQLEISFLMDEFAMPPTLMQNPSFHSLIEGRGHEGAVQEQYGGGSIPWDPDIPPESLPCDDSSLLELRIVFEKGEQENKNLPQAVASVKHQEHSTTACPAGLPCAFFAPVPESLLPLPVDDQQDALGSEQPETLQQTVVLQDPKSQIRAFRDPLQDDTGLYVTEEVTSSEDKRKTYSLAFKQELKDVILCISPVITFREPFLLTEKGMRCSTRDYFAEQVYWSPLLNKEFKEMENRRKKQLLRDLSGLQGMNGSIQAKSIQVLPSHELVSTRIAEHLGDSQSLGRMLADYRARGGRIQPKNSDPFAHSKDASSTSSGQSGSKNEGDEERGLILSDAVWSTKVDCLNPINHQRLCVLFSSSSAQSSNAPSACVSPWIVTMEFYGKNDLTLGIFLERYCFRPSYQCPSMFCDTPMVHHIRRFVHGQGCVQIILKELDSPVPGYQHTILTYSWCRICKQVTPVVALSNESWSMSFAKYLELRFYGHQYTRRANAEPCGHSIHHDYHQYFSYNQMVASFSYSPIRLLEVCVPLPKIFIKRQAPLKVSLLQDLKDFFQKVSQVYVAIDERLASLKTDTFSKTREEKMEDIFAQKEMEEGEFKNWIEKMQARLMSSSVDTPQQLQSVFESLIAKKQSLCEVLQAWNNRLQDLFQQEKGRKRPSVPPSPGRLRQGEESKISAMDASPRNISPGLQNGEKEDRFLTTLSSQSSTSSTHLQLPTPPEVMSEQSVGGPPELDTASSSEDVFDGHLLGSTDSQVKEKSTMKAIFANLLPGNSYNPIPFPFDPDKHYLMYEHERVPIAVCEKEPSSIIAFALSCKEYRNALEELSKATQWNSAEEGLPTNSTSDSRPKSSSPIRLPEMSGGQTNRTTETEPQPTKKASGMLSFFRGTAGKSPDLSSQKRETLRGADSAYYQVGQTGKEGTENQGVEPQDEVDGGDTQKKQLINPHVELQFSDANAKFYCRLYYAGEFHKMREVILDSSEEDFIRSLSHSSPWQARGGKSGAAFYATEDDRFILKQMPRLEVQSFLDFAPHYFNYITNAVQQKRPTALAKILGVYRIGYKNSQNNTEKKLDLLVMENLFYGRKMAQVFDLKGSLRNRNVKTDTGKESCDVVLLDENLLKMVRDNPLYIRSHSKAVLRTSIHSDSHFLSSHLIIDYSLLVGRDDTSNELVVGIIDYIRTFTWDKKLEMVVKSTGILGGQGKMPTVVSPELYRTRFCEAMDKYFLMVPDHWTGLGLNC
# [4] = target: T3, Serine/threonine-protein kinase Nek1 (Homo sapiens, UniProt Q96PY6); assay: Inhibition of wild-type human partial length NEK1 (M1 to K278 residues) expressed in bacterial expression system by Kinomescan method
# T3 sequence (Q96PY6 whole entry): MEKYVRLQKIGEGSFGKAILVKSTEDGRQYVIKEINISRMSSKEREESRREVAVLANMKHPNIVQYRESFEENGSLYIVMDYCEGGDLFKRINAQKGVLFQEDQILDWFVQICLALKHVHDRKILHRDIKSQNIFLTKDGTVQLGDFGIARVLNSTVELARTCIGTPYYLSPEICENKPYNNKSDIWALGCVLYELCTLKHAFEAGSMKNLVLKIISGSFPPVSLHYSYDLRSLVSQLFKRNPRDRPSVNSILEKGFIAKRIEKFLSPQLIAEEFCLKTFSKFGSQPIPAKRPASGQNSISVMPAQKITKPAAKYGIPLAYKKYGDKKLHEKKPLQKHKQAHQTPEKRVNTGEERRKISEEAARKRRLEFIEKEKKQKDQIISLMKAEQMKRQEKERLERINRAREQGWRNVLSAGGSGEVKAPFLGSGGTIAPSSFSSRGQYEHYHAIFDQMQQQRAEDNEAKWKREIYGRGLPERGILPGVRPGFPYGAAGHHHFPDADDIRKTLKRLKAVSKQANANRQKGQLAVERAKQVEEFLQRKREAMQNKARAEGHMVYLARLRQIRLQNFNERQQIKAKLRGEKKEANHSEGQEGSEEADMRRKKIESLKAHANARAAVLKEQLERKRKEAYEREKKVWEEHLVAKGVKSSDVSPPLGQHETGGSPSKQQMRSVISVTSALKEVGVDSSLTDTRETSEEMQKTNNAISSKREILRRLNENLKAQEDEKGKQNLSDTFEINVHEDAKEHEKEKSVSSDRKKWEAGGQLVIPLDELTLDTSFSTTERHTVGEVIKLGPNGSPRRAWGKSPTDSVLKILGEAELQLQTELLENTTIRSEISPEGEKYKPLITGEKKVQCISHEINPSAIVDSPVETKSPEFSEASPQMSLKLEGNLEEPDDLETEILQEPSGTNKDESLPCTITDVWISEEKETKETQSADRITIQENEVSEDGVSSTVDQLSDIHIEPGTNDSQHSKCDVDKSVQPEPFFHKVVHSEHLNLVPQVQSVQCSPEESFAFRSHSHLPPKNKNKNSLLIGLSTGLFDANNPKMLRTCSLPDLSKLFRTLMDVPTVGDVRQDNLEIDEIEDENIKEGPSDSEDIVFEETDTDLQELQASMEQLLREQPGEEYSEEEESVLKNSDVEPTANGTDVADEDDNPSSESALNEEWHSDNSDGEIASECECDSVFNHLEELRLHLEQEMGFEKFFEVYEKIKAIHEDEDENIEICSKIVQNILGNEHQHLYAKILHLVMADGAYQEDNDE
# [5] = target: T4, Serine/threonine-protein kinase Nek1 (Homo sapiens) (UniProt Q96PY6); assay: Inhibition of wild-type human partial length NEK1 (M1 to K278 residues) expressed in bacterial expression system at 10 uM by Kinomescan method relative to control; summary of the method: as §1
# T4 sequence (whole entry): T3 sequence (Q96PY6 whole entry)
# [6] = target: T1, Cyclin-dependent kinase 8; assay: Inhibition of CDK8 (unknown origin)
# [7] = target: T2, Cyclin-dependent kinase 19; assay: Inhibition of human CDK19 (M1 to N360 residues) expressed in bacterial expression system at 10 uM by KINOMEscan assay relative to control
# [8] = target: T1, Cyclin-dependent kinase 8; assay: Inhibition of CDK8 in human HepG2 cells assessed as reduction in IFNgamma-induced STAT1 phosphorylation at S727 measured after 18 hrs by Western blot analysis; assay type: cell-based
# T1 sequence (P49336 whole entry, the tested form may be a part): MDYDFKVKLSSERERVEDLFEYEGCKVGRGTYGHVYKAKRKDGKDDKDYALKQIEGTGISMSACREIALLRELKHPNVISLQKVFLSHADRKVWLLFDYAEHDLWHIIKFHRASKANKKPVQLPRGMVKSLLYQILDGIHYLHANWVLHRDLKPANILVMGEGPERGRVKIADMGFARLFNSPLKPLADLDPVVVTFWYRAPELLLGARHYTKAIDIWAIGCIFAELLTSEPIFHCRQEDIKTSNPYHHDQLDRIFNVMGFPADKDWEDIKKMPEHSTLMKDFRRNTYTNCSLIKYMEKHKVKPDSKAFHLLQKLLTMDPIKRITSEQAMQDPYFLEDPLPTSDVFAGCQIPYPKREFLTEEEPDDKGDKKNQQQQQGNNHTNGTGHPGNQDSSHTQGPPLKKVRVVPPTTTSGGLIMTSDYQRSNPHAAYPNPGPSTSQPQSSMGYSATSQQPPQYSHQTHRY
compound,measurement,setting,value
CN(C)[C@H]1CC[C@@]2(C)C(=CC[C@H]3[C@@H]4CC[C@H](c5ccc6ccncc6c5)[C@@]4(C)CC[C@@H]32)C1,inhibition,[1],> 90%
same,IC50,[2],8 nM
same,inhibition,[3],> 90%
same,IC50,[4],> 10000 nM
same,inhibition,[5],> 90%
same,IC50,[6],16 nM
same,inhibition,[7],> 90%
same,inhibition,[8],Dose-dependent effect
